The test system of assay [1] is Rattus norvegicus. The assay can be described thus: Ability of compound to reduce the infarct size in rat administered via bolus at 0.02 mmol/kg. The class given is functional. The method in brief:
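Male Wistar rats, carotid artery and jugular vein cannulated, LAD snare placed, 30 min stabilization. Bolus injection 0.02 mmol/kg given 5 min before LAD occlusion; saline infusion controls. 25 min ischemia, 2 h reperfusion. Area at risk delineated with Evans blue (2% w/v). AR pieces stained with NBT (0.5 mg/mL) for 40 min at 37 °C. Infarct size expressed as % of AR.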

The species entered for assay [2] is Rattus norvegicus. The experiment in a line: Inhibitory activity against ATP receptor in isolated perfused rat heart.
The species entered for assay [3] is Rattus norvegicus. The experiment in a line: Fatty acid oxidation was measured using [3H]- palmitate in perfusing rat heart. The class given is functional. The method in brief: (§1)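 Isolated, spontaneously beating rat hearts under aerobic perfusion for 60 min. Test agents perfused at 1 mM, DCA positive control at 3 mM, untreated controls; n = 6 hearts per group. [3H]-palmitate and [14C]-glucose perfused together to measure fatty acid and glucose oxidation simultaneously.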

The species named for assay [4] is Rattus norvegicus. The experiment in a line: Glucose oxidation was measured using [C14] Glucose in perfusing rat heart. The class given is functional. Summed up: as §1

Molecules are shown by their SMILES.

The results in this text go back to ChEMBL document CHEMBL1145052, “Design and synthesis of novel pyridoxine 5'-phosphonates as potential antiischemic agents” (J Med Chem, 2003).

In the assay on Rattus norvegicus [1], `Cc1ncc(CP(=O)(O)O)c(O)c1O` displayed a Reduction of 20%.

On to `Cc1ncc(C(O)P(=O)(O)O)c(O)c1O` (centres undefined), for which the Reduction with Rattus norvegicus [1] came out at 19%.

Compound `Cc1ncc(COP(=O)(O)O)c(C=O)c1O` [PYRIDOXAL PHOSPHATE ANHYDROUS] came in with a Reduction with Rattus norvegicus [1] of 33%. The Activity is 10 µM in the assay listed under Rattus norvegicus [2], 398 in the assay listed under Rattus norvegicus [3] and 2253 in the assay listed under Rattus norvegicus [4].

In the assay with Rattus norvegicus [1], `Cc1ncc2c(c1O)COC2(O)C(F)(F)P(=O)(O)O` (centres undefined) displayed a Reduction of 46%. For the same compound, the Activity in the assay filed under Rattus norvegicus [3] stood at 414; in the assay filed under Rattus norvegicus [4], 2339.
